Data from ChEMBL document CHEMBL1125563, “Selective, centrally acting serotonin 5-HT2 antagonists. 1. 2- and 6-substituted 1-phenyl-3-(4-piperidinyl)-1H-indoles” (J Med Chem, 1992).

Experiments:
Mus musculus [1] = organism: Mus musculus; test: Compound was evaluated for the inhibition of isolation-induced aggression at a threshold of, 90 seconds; assay type: functional
In short: (§1)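 Isolated male NMRI mice (3 weeks) trained to attack a nonaggressive intruder of the same strain; only mice with attack latency <25 s included. Pretested just before dosing and 2 h after sc test substance; observation maximum 180 s; at least eight mice per dose.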

Mus musculus [2] = organism: Mus musculus; test: Compound was evaluated for the inhibition of isolation-induced aggression at a threshold of 180 seconds; assay type: functional; in short: as §1
Rattus norvegicus [3] = test: Compound was evaluated for the inhibition of pergolide-induced reactions after 2 hr (administered subcutaneously); assay type: functional; conditions: sc
In short: (§2)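 Male Wistar rats with unilateral 6-OHDA lesions; test drug sc 2 h before pergolide (0.05 µmol/kg sc) to induce contralateral circling. Effect of each dose expressed as percent of mean of control sessions 1 week before and 1 week after, per rat; at least four rats per dose; ED50 by log-probit analysis.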

[4] = biological target: Serotonin 2 (5-HT2) receptor (Rattus norvegicus, UniProt P30994+P08909+P14842); test: Displacement of [3H]ketanserin from 5-hydroxytryptamine 2 receptor from rat cortical membranes.; assay type: cell membranes, Membrane
In short: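 [3H]ketanserin displacement from rat cortical membranes (5-HT2). Five concentrations across three decades in triplicate, two full curves; IC50 estimated on a log-concentration scale, given as logarithmic mean of at least two determinations.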

Rattus norvegicus [5] = test: Compound was evaluated for the inhibition of quipazine-induced head twitches after 24 hr (administered perorally); 0.026-0.12; assay type: functional; conditions: po
Rattus norvegicus [6] = test: Compound was evaluated for the inhibition of quipazine-induced head twitches after 2 h (administered subcutaneously); 0.064-0.18; assay type: functional; conditions: sc
[7] = biological target: T1, Adrenergic receptor alpha-1 (Rattus norvegicus, UniProt P15823+P23944+P43140); test: Displacement of [3H]prazosin from Alpha-1 adrenergic receptor of whole rat brain membranes; assay type: cell membranes, Membrane
T1 sequence (P15823 whole entry): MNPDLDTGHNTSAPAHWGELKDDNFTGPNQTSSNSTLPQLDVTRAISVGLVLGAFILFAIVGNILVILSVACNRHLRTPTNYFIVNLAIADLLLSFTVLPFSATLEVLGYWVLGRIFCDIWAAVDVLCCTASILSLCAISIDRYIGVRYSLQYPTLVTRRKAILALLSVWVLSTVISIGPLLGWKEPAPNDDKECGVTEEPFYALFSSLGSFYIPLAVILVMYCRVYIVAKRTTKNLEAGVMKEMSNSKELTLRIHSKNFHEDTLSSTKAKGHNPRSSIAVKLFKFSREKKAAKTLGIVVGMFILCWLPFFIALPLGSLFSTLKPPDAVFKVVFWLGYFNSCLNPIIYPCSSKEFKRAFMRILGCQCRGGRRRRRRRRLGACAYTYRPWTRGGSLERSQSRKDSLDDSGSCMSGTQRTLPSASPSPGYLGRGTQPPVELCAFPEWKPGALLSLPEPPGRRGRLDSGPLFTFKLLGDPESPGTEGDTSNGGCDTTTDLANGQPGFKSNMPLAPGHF
T1 sequence (P23944 whole entry): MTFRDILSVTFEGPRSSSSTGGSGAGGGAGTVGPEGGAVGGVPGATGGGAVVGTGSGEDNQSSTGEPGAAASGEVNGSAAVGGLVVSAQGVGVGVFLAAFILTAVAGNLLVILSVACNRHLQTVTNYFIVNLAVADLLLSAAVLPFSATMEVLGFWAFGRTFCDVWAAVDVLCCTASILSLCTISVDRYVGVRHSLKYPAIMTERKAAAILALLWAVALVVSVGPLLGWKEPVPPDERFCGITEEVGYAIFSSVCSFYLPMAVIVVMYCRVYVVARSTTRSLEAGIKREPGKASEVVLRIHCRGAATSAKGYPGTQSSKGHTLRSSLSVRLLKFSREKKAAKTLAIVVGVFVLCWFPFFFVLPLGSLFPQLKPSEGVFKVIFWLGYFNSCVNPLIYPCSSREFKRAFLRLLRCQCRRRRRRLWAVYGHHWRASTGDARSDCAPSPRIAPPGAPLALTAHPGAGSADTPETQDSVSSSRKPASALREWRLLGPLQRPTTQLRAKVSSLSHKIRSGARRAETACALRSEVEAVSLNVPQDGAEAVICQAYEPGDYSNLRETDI
T1 sequence (P43140 whole entry): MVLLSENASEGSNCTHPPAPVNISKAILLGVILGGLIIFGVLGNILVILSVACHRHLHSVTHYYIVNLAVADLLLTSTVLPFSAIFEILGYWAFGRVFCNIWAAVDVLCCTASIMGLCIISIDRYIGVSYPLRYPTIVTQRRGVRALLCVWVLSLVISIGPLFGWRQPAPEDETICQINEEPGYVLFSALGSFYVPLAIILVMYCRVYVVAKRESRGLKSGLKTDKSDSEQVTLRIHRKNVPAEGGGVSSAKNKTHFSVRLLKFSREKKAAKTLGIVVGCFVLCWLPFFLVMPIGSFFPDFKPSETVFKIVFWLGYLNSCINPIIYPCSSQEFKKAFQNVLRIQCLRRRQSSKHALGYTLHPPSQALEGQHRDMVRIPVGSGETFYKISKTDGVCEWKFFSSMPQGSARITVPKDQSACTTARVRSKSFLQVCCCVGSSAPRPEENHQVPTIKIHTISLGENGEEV
In short: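 α1 adrenoceptor binding measured as displacement of [3H]prazosin from whole rat brain membranes. Five test-drug concentrations spanning three decades in triplicate, two full curves; IC50 from log concentration-effect curves, logarithmic mean of at least two determinations.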

Rattus norvegicus [8] = test: Compound was evaluated for the inhibition of quipazine-induced head twitches after 24 hr (administered subcutaneously); 0.017-0.16; assay type: functional; conditions: sc
D(2) dopamine receptor = D(2) dopamine receptor (Rattus norvegicus, UniProt P61169); test: Displacement of [3H]-spiperone from Dopamine receptor D2 from rat striatal membranes; assay type: cell membranes, Membrane
D(2) dopamine receptor, sequence (P61169 whole entry): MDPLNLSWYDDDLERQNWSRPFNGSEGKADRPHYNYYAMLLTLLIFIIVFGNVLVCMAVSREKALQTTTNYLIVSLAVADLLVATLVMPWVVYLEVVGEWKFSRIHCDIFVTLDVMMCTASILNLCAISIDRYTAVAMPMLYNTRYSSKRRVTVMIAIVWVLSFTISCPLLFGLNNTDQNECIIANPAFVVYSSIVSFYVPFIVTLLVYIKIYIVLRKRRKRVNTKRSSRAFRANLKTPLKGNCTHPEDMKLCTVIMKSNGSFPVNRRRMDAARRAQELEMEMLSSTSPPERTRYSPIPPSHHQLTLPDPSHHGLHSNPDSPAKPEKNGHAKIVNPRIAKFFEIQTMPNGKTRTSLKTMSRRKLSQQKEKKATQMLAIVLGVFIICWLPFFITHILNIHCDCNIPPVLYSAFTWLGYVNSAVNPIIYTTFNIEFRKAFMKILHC
In short: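 [3H]spiperone displacement from rat striatal membranes (D2). Five test-drug concentrations over three decades, in triplicate, two full curves; IC50 from log concentration-effect curves, reported as logarithmic mean of at least two determinations.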

Rattus norvegicus [9] = test: Compound was evaluated for the inhibition of quipazine-induced head twitches after 2 hr (administered subcutaneously); 0.0027-0.073; assay type: functional; conditions: sc
Rattus norvegicus [10] = test: Compound was evaluated for the inhibition of quipazine-induced head twitches after 24 hr (administered perorally); 0.017-0.18; assay type: functional; conditions: po
Rattus norvegicus [11] = test: Compound was evaluated for the inhibition of quipazine-induced head twitches after 24 hr (administered subcutaneously); 0.0089-0.12; assay type: functional; conditions: sc
Mus musculus [12] = organism: Mus musculus; test: Compound was evaluated for the inhibition of isolation-induced aggression at a threshold of, 90 seconds; 3.7-9.4; assay type: functional; in short: as §1
Rattus norvegicus [13] = test: Compound was evaluated for the inhibition of quipazine-induced head twitches after 24 hr (administered subcutaneously); 0.014-0.066; assay type: functional; conditions: sc
Rattus norvegicus [14] = test: Compound was evaluated for the inhibition of quipazine-induced head twitches after 24 hr (administered perorally); 0.020-0.078; assay type: functional; conditions: po
Rattus norvegicus [15] = test: Compound was evaluated for the inhibition of pergolide-induced reactions after 2 hr (administered subcutaneously); 1.5-8.9; assay type: functional; conditions: sc; in short: as §2
Rattus norvegicus [16] = test: Compound was evaluated for the inhibition of quipazine-induced head twitches after 2 hr (administered subcutaneously); 0.022-0.056; assay type: functional; conditions: sc
Mus musculus [17] = organism: Mus musculus; test: Compound was evaluated for the inhibition of isolation-induced aggression at a threshold of 180 seconds; 4.4-13; assay type: functional; in short: as §1

Row | SMILES | IC50 [4] | IC50 [7] | IC50 (D(2) dopamine receptor) | also measured
1 | CC(C)N1CCN(CCN2CCC(c3cn(-c4ccc(F)cc4)c4cc(Cl)ccc34)CC2)C1=O | 0.0015 µM | 0.07 µM | – | ED50 (Mus musculus [1]): 2.3 µmol/kg; ED50 (Mus musculus [2]): 2 µmol/kg; ED50 (Rattus norvegicus [3]): > 17 µmol/kg; ED50 (Rattus norvegicus [5]): 0.055 µmol/kg; ED50 (Rattus norvegicus [6]): 0.11 µmol/kg; ED50 (Rattus norvegicus [8]): 0.052 µmol/kg
2 | O=C1NCCN1CCN1CCC(c2cn(-c3ccc(F)cc3)c3cc(C(F)(F)F)ccc23)CC1 | 0.0017 µM | 0.033 µM | 0.26 µM | –
3 | Cc1ccc2c(C3CCN(CCNC(=O)N(C)C)CC3)cn(-c3ccc(F)cc3)c2c1 | 0.0026 µM | 0.022 µM | 0.038 µM | –
4 | Cc1ccc2c(C3CCN(CCN4CCN(C(C)C)C4=O)CC3)cn(-c3ccccc3)c2c1 | 0.002 µM | 0.12 µM | – | ED50 (Rattus norvegicus [9]): 0.014 µmol/kg; ED50 (Mus musculus [1]): > 11 µmol/kg; ED50 (Mus musculus [2]): > 11 µmol/kg; ED50 (Rattus norvegicus [3]): > 22 µmol/kg; ED50 (Rattus norvegicus [10]): 0.056 µmol/kg; ED50 (Rattus norvegicus [11]): 0.032 µmol/kg
5 | Cc1ccc2c(C3CCN(CCN4CCN(C(C)C)C4=O)CC3)cn(-c3cccc(C(F)(F)F)c3)c2c1 | 0.15 µM | – | – | –
6 | CC(C)N1CCN(CCN2CCC(c3c[nH]c4cc(Cl)ccc34)CC2)C1=O | 0.066 µM | 0.034 µM | 0.2 µM | –
7 | Cc1ccc2c(C3CCN(CCN4CCN(C(C)C)C4=O)CC3)cn(-c3ccccc3F)c2c1 | 0.0025 µM | 0.37 µM | – | –
8 | Cc1ccc2c(C3CCN(CCN4CCN(C(C)C)C4=O)CC3)cn(-c3cccc(F)c3)c2c1 | 0.011 µM | 0.67 µM | – | –
9 | CC(C)N1CCN(CCN2CCC(c3cn(-c4ccc(F)cc4)c4cc(F)ccc34)CC2)C1=O | 0.0013 µM | 0.013 µM | 0.028 µM | –
10 | CN(C)C(=O)NCCN1CCC(c2cn(-c3ccc(F)cc3)c3cc(Cl)ccc23)CC1 | 0.0013 µM | 0.029 µM | 0.027 µM | –
11 | Cc1c(C2=CCN(CCN3CCNC3=O)CC2)c2ccccc2n1-c1ccc(F)cc1 | 0.0011 µM | 0.023 µM | 0.16 µM | –
12 | O=C1NCCN1CCN1CCC(c2cn(-c3ccc(F)cc3)c3cc(Cl)ccc23)CC1 | 0.0014 µM | 0.0096 µM | 0.056 µM | –
13 | O=C1NCCN1CCN1CCC(c2cn(-c3ccc(F)cc3)c3ccc(Cl)cc23)CC1 [SERTINDOLE] | – | 0.0034 µM | – | ED50 (Mus musculus [12]): 5.9 µmol/kg; ED50 (Rattus norvegicus [13]): 0.03 µmol/kg; ED50 (Rattus norvegicus [14]): 0.039 µmol/kg; ED50 (Rattus norvegicus [15]): 3.7 µmol/kg; ED50 (Rattus norvegicus [16]): 0.035 µmol/kg; ED50 (Mus musculus [17]): 7.5 µmol/kg
